From ChEMBL document CHEMBL3860028, “Bioactive Phenanthrene and Bibenzyl Derivatives from the Stems of Dendrobium nobile” (J Nat Prod, 2016) come the findings set out here.

For one test, the system named is Alternaria brassicicola. Put plainly: Antifungal activity against Alternaria brassicicola after 4 to 14 days by serial dilution method. It is filed as functional. The essentials: (§1)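 Fungal strains kept on potato dextrose agar. Antifungal activity tested following NCCLS recommendations, with MIC values as the read-out. Prochloraz served as positive control.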
Test [1] is described as follows: Cytotoxicity against human HeLa cells assessed as decrease in cell viability after 6 days by MTT assay. It is filed as functional, cell-based. To be noted: 144 h. The essentials:
(§2)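 Cell lines from College of Pharmacy, Hebei University, grown in DMEM with 5% fetal bovine serum at 37 °C under 5% CO2. Viability read by MTT method, IC50 values derived. Epirubicin served as positive control.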

Test [2] can be described thus: Cytotoxicity against human MCF7 cells assessed as decrease in cell viability after 6 days by MTT assay. It is filed as functional, cell-based. To be noted: MCF7, 144 h. The essentials:
as §2

A short description of test [3]: Cytotoxicity against human A549 cells assessed as decrease in cell viability after 6 days by MTT assay. The test is classed as functional, cell-based. The note with it: A549, 144 h. The essentials:
as §2

A short description of test [4]: Antifungal activity against Phytophthora parasitica var. nicotianae after 4 to 14 days by serial dilution method. It is filed as functional. The essentials:
as §1

The test system of a further test is Colletotrichum truncatum. Briefly: Antifungal activity against Colletotrichum capsici after 4 to 14 days by serial dilution method. The test is classed as functional. The essentials: as §1
A short description of test [5]: Antifungal activity against Bipolaris oryzae after 4 to 14 days by serial dilution method. The test is classed as functional. The essentials: (§3)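 Fungus maintained on potato dextrose agar. Antifungal activity determined as MIC following NCCLS (National […] for Clinical Laboratory Standards) recommendations, with prochloraz as the reference antifungal.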
The nature of test [6]: Antifungal activity against Diaporthe medusaea nitschke after 4 to 14 days by serial dilution method. To be noted: Diaporthe rudis. The test is classed as functional. The essentials:
as §1

Test [7] can be described thus: Antifungal activity against Ceratocystis paradoxa moreau after 4 to 14 days by serial dilution method. The test is classed as functional. The note with it: Thielaviopsis. The essentials: as §1
A short description of test [8]: Antifungal activity against Exserohilum turcicum after 4 to 14 days by serial dilution method. It is filed as functional. The note with it: Setosphaeria turcica. The procedure, abridged: as §1
Test [9] is described as follows: Antifungal activity against Pestallozzia theae after 4 to 14 days by serial dilution method. It is filed as functional. The procedure, abridged: as §1
A further test deals with Alternaria citri. Briefly: Antifungal activity against Alternaria citri after 4 to 14 days by serial dilution method. It is filed as functional. The essentials: as §3

≈ marks a conversion by molar mass, not a printed value. Where only a bound is given, the exact number is not on record here.

In the case of `COc1cc2c(c(OC)c1O)-c1ccc(O)cc1CC2` [FLAVANTHRIDIN], the MIC (against Alternaria brassicicola; in test [4]; against Colletotrichum truncatum; in test [5]; in test [6]; in [7]) was more than 400 µM in each case. The MIC (in test [8]; in [9]; in the test with Alternaria citri) was more than 400 µM each time. The IC50 in test [1], in test [2] and in [3] was more than 10 µM in each case.
On to `O=C1C=CC(=O)C2=C1CCc1cc(O)ccc12`, for which the MIC (in the test on Alternaria brassicicola; in [4]; with Colletotrichum truncatum; in test [5]; in [6]; in [7]) was more than 400 µM in each case. In addition, the MIC (in test [8]; in test [9]; with Alternaria citri) was more than 400 µM each time. Further, the IC50 in test [1], in [2] and in test [3] was more than 10 µM in each case.
As for `COc1cc(O)cc2ccc3cccc(O)c3c12` [MOSCATIN], the MIC (against Alternaria brassicicola; in test [4]; with Colletotrichum truncatum; in test [5]; in test [6]; in test [7]) was more than 400 µM throughout. The MIC (in test [8]; in test [9]; against Alternaria citri) was more than 400 µM throughout. The IC50 in [1], in test [2] and in test [3] was more than 10 µM in each case.
As for `COc1cc(O)c2c(c1)CCc1cc(Oc3cc(OC)c(O)c4c3CCc3cc(O)ccc3-4)ccc1-2`, the MIC (with Alternaria brassicicola; in [4]; against Colletotrichum truncatum; in test [5]; in test [6]; in [7]) was more than 400 µM in each case. The MIC (in [8]; in test [9]; with Alternaria citri) was more than 400 µM throughout. The IC50 in test [1], in [2] and in [3] was more than 10 µM each time.
As to `COC1=CC(=O)C[C@]2(CCc3cccc(O)c32)C1=O`, the MIC (with Alternaria brassicicola; in test [4]; in the test with Colletotrichum truncatum; in [5]; in [6]; in test [7]) was more than 400 µM each time. The MIC (in test [8]; in test [9]; in the test on Alternaria citri) was more than 400 µM in each case. Besides, the IC50 in test [1] was determined as 9.8 µM; in test [2], 9.4 µM; in [3], 9.9 µM.
Turning to `COc1cc(O)cc(CCc2cccc(O)c2)c1` [BATATASIN III], the MIC in the test with Alternaria brassicicola was found to be 102 µM (≈ 25 µg/mL); in test [4], 205 µM (≈ 50.1 µg/mL); in the test on Colletotrichum truncatum, 102 µM (≈ 25 µg/mL); in test [5], 102 µM (≈ 25 µg/mL); in test [6], 205 µM (≈ 50.1 µg/mL); in [7], 102 µM (≈ 25 µg/mL). Moreover, the MIC in [8] worked out at 102 µM (≈ 25 µg/mL); in [9], 205 µM (≈ 50.1 µg/mL); against Alternaria citri it was 102 µM (≈ 25 µg/mL). Further, the IC50 in [1], in [2] and in test [3] was more than 10 µM in each case.
As for `COc1cc(CCc2cc(O)cc(O)c2)ccc1O` [TRISTIN], the MIC with Alternaria brassicicola worked out at 192 µM (≈ 50.1 µg/mL); in test [4], 385 µM (≈ 100 µg/mL); against Colletotrichum truncatum, 96.2 µM (≈ 25 µg/mL); in test [5], 96.2 µM (≈ 25 µg/mL); in [6] it was 192 µM (≈ 50.1 µg/mL); in test [7], 96.2 µM (≈ 25 µg/mL). The figures for the MIC (in test [8]; in test [9]; in the test on Alternaria citri) were 385 µM (≈ 100 µg/mL), 96.2 µM (≈ 25 µg/mL) and 96.2 µM (≈ 25 µg/mL), respectively. The IC50 in test [1], in test [2] and in test [3] was more than 10 µM throughout.
With `COc1c(O)cc2ccc3cc(O)ccc3c2c1OC` [NUDOL], the MIC (in the test with Alternaria brassicicola; in [4]; against Colletotrichum truncatum; in test [5]; in [6]; in [7]) was more than 400 µM throughout. Further, the MIC (in [8]; in test [9]; in the test with Alternaria citri) was more than 400 µM throughout. Further, the IC50 in test [1], in [2] and in test [3] was more than 10 µM throughout.
In the case of `COc1cc(O)cc2ccc3c(-c4c(O)cc(OC)c5c4ccc4cccc(O)c45)ccc(O)c3c12`, the MIC (in the test with Alternaria brassicicola; in test [4]; against Colletotrichum truncatum; in test [5]; in test [6]; in [7]) was more than 400 µM each time. The minimal inhibitory concentration (MIC) (in [8]; in test [9]; against Alternaria citri) was more than 400 µM each time. The IC50 in test [1], in [2] and in test [3] was more than 10 µM throughout.
As for `COc1cc(O)c2c(c1)CCc1cc(O)c(-c3c(OC)cc4c(c3O)-c3ccc(O)cc3CC4)cc1-2`, the MIC (against Alternaria brassicicola; in test [4]; against Colletotrichum truncatum; in [5]; in test [6]; in test [7]) was more than 400 µM each time. Besides, the MIC (in test [8]; in test [9]; in the test with Alternaria citri) was more than 400 µM each time. Besides, the IC50 in test [1], in test [2] and in test [3] was more than 10 µM in each case.
On to `COc1cc2c(c(O)c1OC)-c1ccc(O)cc1CC2` [EPHEMERANTHOL A], for which the MIC (in the test on Alternaria brassicicola; in test [4]; against Colletotrichum truncatum; in test [5]; in test [6]; in test [7]) was more than 400 µM throughout. Besides, the MIC (in test [8]; in [9]; in the test on Alternaria citri) was more than 400 µM in each case. Moreover, the IC50 in [1], in test [2] and in test [3] was more than 10 µM each time.
As to `COC1=CC(=O)c2c(ccc3cc(O)c(O)cc23)C1=O`, the minimum inhibitory concentration (MIC) (against Alternaria brassicicola; in test [4]; with Colletotrichum truncatum; in test [5]; in test [6]; in [7]) was more than 400 µM in each case. Besides, the MIC (in [8]; in test [9]; with Alternaria citri) was more than 400 µM throughout. Also, the IC50 in [1], in [2] and in test [3] was more than 10 µM throughout.
Consider `COc1cc(O)c2c(c1)CCc1cccc(O)c1-2`, for which the MIC (in the test with Alternaria brassicicola; in [4]; with Colletotrichum truncatum; in test [5]; in test [6]; in test [7]) was more than 400 µM in each case. For the same compound, the MIC (in [8]; in test [9]; against Alternaria citri) was more than 400 µM throughout. Besides, the IC50 in test [1], in [2] and in test [3] was more than 10 µM throughout.
Regarding `COc1cc(O)c2c(c1)CCc1cc(O)ccc1-2` [LUSIANTHRIDIN], the MIC (against Alternaria brassicicola; in test [4]; with Colletotrichum truncatum; in test [5]; in [6]; in test [7]) was more than 400 µM in each case. Besides, the MIC (in [8]; in test [9]; in the test with Alternaria citri) was more than 400 µM in each case. Further, the IC50 in [1], in test [2] and in test [3] was more than 10 µM in each case.
In the case of `COc1cc(O)cc(CCc2ccc(O)c(OC)c2)c1` [GIGANTOL], the MIC came out at 182 µM (≈ 50 µg/mL) in the test with Alternaria brassicicola; 365 µM (≈ 100 µg/mL) in test [4]; 91.2 µM (≈ 25 µg/mL) in the test on Colletotrichum truncatum; 182 µM (≈ 50 µg/mL) in [5]; 91.2 µM (≈ 25 µg/mL) in [6]; 91.2 µM (≈ 25 µg/mL) in test [7]. Besides, the minimal inhibitory concentration (MIC) in test [8] stood at 182 µM (≈ 50 µg/mL); in [9], 91.2 µM (≈ 25 µg/mL); in the test on Alternaria citri it was 91.2 µM (≈ 25 µg/mL). The 50% inhibitory concentration (IC50) in test [1], in test [2] and in test [3] was more than 10 µM in each case.
For the compound `COC1=CC(=O)C[C@H]2CCc3cccc(O)c3[C@@]12O`, the MIC (in the test with Alternaria brassicicola; in test [4]; in the test with Colletotrichum truncatum; in test [5]; in test [6]; in [7]) was more than 400 µM throughout. For the same compound, the MIC (in test [8]; in test [9]; against Alternaria citri) was more than 400 µM in each case. Also, the IC50 in test [1], in test [2] and in [3] was more than 10 µM throughout.
In the case of `COc1cc(O)cc2c1-c1c(O)cccc1CC2` [HIRCINOL], the MIC (with Alternaria brassicicola; in test [4]; in the test with Colletotrichum truncatum; in test [5]; in [6]; in test [7]) was more than 400 µM throughout. For the same compound, the MIC (in test [8]; in test [9]; in the test on Alternaria citri) was more than 400 µM throughout. The IC50 in test [1], in test [2] and in test [3] was more than 10 µM throughout.
As to `CCCN(CCOc1c(Cl)cc(Cl)cc1Cl)C(=O)n1ccnc1` [PROCHLORAZ], the MIC in the test on Alternaria brassicicola worked out at 33.3 µM (≈ 12.5 µg/mL); in test [4] it was 133 µM (≈ 50.2 µg/mL); with Colletotrichum truncatum, 33.3 µM (≈ 12.5 µg/mL); in [5], 133 µM (≈ 50.2 µg/mL); in test [6], 133 µM (≈ 50.2 µg/mL); in test [7] it was 66.7 µM (≈ 25.1 µg/mL). In addition, the values for the MIC (in test [8]; in test [9]; with Alternaria citri) were 33.3 µM (≈ 12.5 µg/mL), 66.7 µM (≈ 25.1 µg/mL) and 66.7 µM (≈ 25.1 µg/mL), respectively.
